# Experimental data: ChEMBL document CHEMBL3272156, “(Vinylaryloxy)acetic acids. A new class of diuretic agents. 4. Various ((2-substituted and 2,2-disubstituted vinyl)aryloxy)acetic acids” (1976)
# What was measured:
# Canis familiaris [1] = assay: Diuretic activity in mongrel dog anesthetized with sodium pentobarbital assessed as urine K+ level at 10 mg/kg, iv measured after 15 to 45 mins post dose (reference value: 10 to 44 uequiv/min); format: functional, Canis lupus familiaris
# Summary of the method: (§1)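 Dogs given compound iv as the Na salt in water; clearance procedure per ref 1. Baseline is the mean of two 15-min clearance periods before dosing. Response is the mean of two consecutive 15-min periods of maximal Na+ excretion, usually 15–45 min after dosing. Values are from single representative experiments in a series of three or four dogs.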
# Canis familiaris [2] = assay: Diuretic activity in mongrel dog anesthetized with sodium pentobarbital assessed as urine volume at 10 mg/kg, iv measured after 15 to 45 mins post dose (reference value: 1 to 5 ml/min); format: functional, Canis lupus familiaris; summary of the method: as §1
# Canis familiaris [3] = assay: Diuretic activity in mongrel dog anesthetized with sodium pentobarbital assessed as urine Na+ level at 10 mg/kg, iv measured after 15 to 45 mins post dose (reference value: 3 to 44 uequiv/min); format: functional, Canis lupus familiaris; summary of the method: as §1
# Canis familiaris [4] = assay: Diuretic activity in mongrel dog anesthetized with sodium pentobarbital assessed as urine Cl- level at 10 mg/kg, iv measured after 15 to 45 mins post dose (reference value: 0 to 30 uequiv/min); format: functional, Canis lupus familiaris; summary of the method: as §1
# Canis familiaris [5] = assay: Diuretic activity in mongrel dog anesthetized with sodium pentobarbital assessed as urine Na+ level at 25 mg/kg, iv measured after 15 to 45 mins post dose (reference value: 3 to 44 uequiv/min); format: functional, Canis lupus familiaris; summary of the method: as §1
# Canis familiaris [6] = assay: Diuretic activity in mongrel dog anesthetized with sodium pentobarbital assessed as urine K+ level at 25 mg/kg, iv measured after 15 to 45 mins post dose (reference value: 10 to 44 uequiv/min); format: functional, Canis lupus familiaris; summary of the method: as §1
# Canis familiaris [7] = assay: Diuretic activity in mongrel dog anesthetized with sodium pentobarbital assessed as urine Cl- level at 25 mg/kg, iv measured after 15 to 45 mins post dose (reference value: 0 to 30 uequiv/min); format: functional, Canis lupus familiaris; summary of the method: as §1
# Canis familiaris [8] = assay: Diuretic activity in mongrel dog anesthetized with sodium pentobarbital assessed as urine volume at 25 mg/kg, iv measured after 15 to 45 mins post dose (reference value: 1 to 5 ml/min); format: functional, Canis lupus familiaris; summary of the method: as §1
# Canis familiaris [9] = assay: Diuretic activity in mongrel dog […] assessed as urine Na+ level per 6 hrs at 10 mg/kg, po as gelatin capsules (reference value: 2 equiv/6 hrs); format: functional, Canis lupus familiaris
# Summary of the method: (§2)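 Trained female mongrel dogs (8–10 kg) given 100 ml water the day before and fasted overnight. On test day they received 250 ml water orally, then 500 ml 1 h later. One hour after that, bladders were catheter-emptied and compound or placebo was given orally in gelatin capsules. Dogs were kept in metabolism cages, and spontaneous urine was pooled with catheter urine at 6 h. Volume and Na+, K+ and Cl− were measured; results are averages per dog group.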
# Canis familiaris [10] = assay: Diuretic activity in mongrel dog […] assessed as urine K+ level per 6 hrs at 10 mg/kg, po as gelatin capsules (reference value: 1 equiv/6 hrs); format: functional, Canis lupus familiaris; summary of the method: as §2
# Canis familiaris [11] = assay: Diuretic activity in mongrel dog […] assessed as urine Cl- level per 6 hrs at 10 mg/kg, po as gelatin capsules (reference value: 2 equiv/6 hrs); format: functional, Canis lupus familiaris; summary of the method: as §2
# Canis familiaris [12] = assay: Diuretic activity in mongrel dog anesthetized with sodium pentobarbital assessed as urine K+ level at 1 mg/kg, iv measured after 15 to 45 mins post dose (reference value: 10 to 44 uequiv/min); format: functional, Canis lupus familiaris; summary of the method: as §1
# Canis familiaris [13] = assay: Diuretic activity in mongrel dog anesthetized with sodium pentobarbital assessed as urine Na+ level at 1 mg/kg, iv measured after 15 to 45 mins post dose (reference value: 3 to 44 uequiv/min); format: functional, Canis lupus familiaris; summary of the method: as §1
# Canis familiaris [14] = assay: Diuretic activity in mongrel dog anesthetized with sodium pentobarbital assessed as urine Na+ level at 5 mg/kg, iv measured after 15 to 45 mins post dose (reference value: 3 to 44 uequiv/min); format: functional, Canis lupus familiaris; summary of the method: as §1
# Canis familiaris [15] = assay: Diuretic activity in mongrel dog anesthetized with sodium pentobarbital assessed as urine volume at 5 mg/kg, iv measured after 15 to 45 mins post dose (reference value: 1 to 5 ml/min); format: functional, Canis lupus familiaris; summary of the method: as §1
# Canis familiaris [16] = assay: Diuretic activity in mongrel dog anesthetized with sodium pentobarbital assessed as urine Cl- level at 1 mg/kg, iv measured after 15 to 45 mins post dose (reference value: 0 to 30 uequiv/min); format: functional, Canis lupus familiaris; summary of the method: as §1
# Canis familiaris [17] = assay: Diuretic activity in mongrel dog anesthetized with sodium pentobarbital assessed as urine Cl- level at 5 mg/kg, iv measured after 15 to 45 mins post dose (reference value: 0 to 30 uequiv/min); format: functional, Canis lupus familiaris; summary of the method: as §1
# Canis familiaris [18] = assay: Diuretic activity in mongrel dog anesthetized with sodium pentobarbital assessed as urine volume at 1 mg/kg, iv measured after 15 to 45 mins post dose (reference value: 1 to 5 ml/min); format: functional, Canis lupus familiaris; summary of the method: as §1
# Canis familiaris [19] = assay: Diuretic activity in mongrel dog anesthetized with sodium pentobarbital assessed as urine K+ level at 5 mg/kg, iv measured after 15 to 45 mins post dose (reference value: 10 to 44 uequiv/min); format: functional, Canis lupus familiaris; summary of the method: as §1
# Canis familiaris [20] = assay: Diuretic activity in mongrel dog […] assessed as urine K+ level per 6 hrs at 5 mg/kg, po as gelatin capsules (reference value: 1 equiv/6 hrs); format: functional, Canis lupus familiaris; summary of the method: as §2
# Canis familiaris [21] = assay: Diuretic activity in mongrel dog […] assessed as urine Na+ level per 6 hrs at 5 mg/kg, po as gelatin capsules (reference value: 2 equiv/6 hrs); format: functional, Canis lupus familiaris; summary of the method: as §2
# Canis familiaris [22] = assay: Diuretic activity in mongrel dog […] assessed as urine Cl- level per 6 hrs at 5 mg/kg, po as gelatin capsules (reference value: 2 equiv/6 hrs); format: functional, Canis lupus familiaris; summary of the method: as §2
# Canis familiaris [23] = assay: Diuretic activity in mongrel dog […] assessed as urine Na+ level per 6 hrs at 0.3 mg/kg, po as gelatin capsules (reference value: 2 equiv/6 hrs); format: functional, Canis lupus familiaris; summary of the method: as §2
# Canis familiaris [24] = assay: Diuretic activity in mongrel dog […] assessed as urine Cl- level per 6 hrs at 1 mg/kg, po as gelatin capsules (reference value: 2 equiv/6 hrs); format: functional, Canis lupus familiaris; summary of the method: as §2
# Canis familiaris [25] = assay: Diuretic activity in mongrel dog […] assessed as urine K+ level per 6 hrs at 0.3 mg/kg, po as gelatin capsules (reference value: 1 equiv/6 hrs); format: functional, Canis lupus familiaris; summary of the method: as §2
# Canis familiaris [26] = assay: Diuretic activity in mongrel dog assessed as urine Cl- level per 6 hrs at 0.3 mg/kg, po as gelatin capsules (reference value: 2 equiv/6 hrs)
# Canis familiaris [27] = assay: Diuretic activity in mongrel dog […] assessed as urine Na+ level per 6 hrs at 1 mg/kg, po as gelatin capsules (reference value: 2 equiv/6 hrs); format: functional, Canis lupus familiaris; summary of the method: as §2
# Canis familiaris [28] = assay: Diuretic activity in mongrel dog […] assessed as urine K+ level per 6 hrs at 1 mg/kg, po as gelatin capsules (reference value: 1 equiv/6 hrs); format: functional, Canis lupus familiaris; summary of the method: as §2
Structure (SMILES),Activity (Canis familiaris [1]),Activity (Canis familiaris [2]),Activity (Canis familiaris [3]),Activity (Canis familiaris [4]),further results
C=Cc1ccc(OCC(=O)O)c(Cl)c1Cl,29 uEq/min,1 mL/min,34 uEq/min,2 uEq/min,–
N#CC(C#N)=Cc1ccc(OCC(=O)O)cc1,10 uEq/min,2 mL/min,64 uEq/min,45 uEq/min,–
N#CC(C#N)=Cc1ccc(OCC(=O)O)cc1Cl,34 uEq/min,2 mL/min,14 uEq/min,14 uEq/min,–
N#CC(C#N)=Cc1ccc(OCC(=O)O)c(Cl)c1Cl,100 uEq/min,5 mL/min,736 uEq/min,665 uEq/min,–
CC(=C(C#N)C#N)c1ccc(OCC(=O)O)c(Cl)c1Cl,38 uEq/min,2 mL/min,123 uEq/min,125 uEq/min,–
N#C/C(=C\c1ccc(OCC(=O)O)c(Cl)c1Cl)C(N)=O,35 uEq/min,4 mL/min,180 uEq/min,88 uEq/min,–
CCOC(=O)/C(C#N)=C/c1ccc(OCC(=O)O)cc1,29 uEq/min,2 mL/min,25 uEq/min,25 uEq/min,Activity (Canis familiaris [5]): 79 uEq/min; Activity (Canis familiaris [6]): 43 uEq/min; Activity (Canis familiaris [7]): 16 uEq/min; Activity (Canis familiaris [8]): 1 mL/min
N#C/C(=C\c1ccc(OCC(=O)O)c(Cl)c1Cl)C(=O)O,32 uEq/min,1 mL/min,38 uEq/min,29 uEq/min,–
N#C/C(=C\c1ccc(OCC(=O)O)c(Cl)c1Cl)S(N)(=O)=O,–,–,–,–,Activity (Canis familiaris [9]): 6 equiv; Activity (Canis familiaris [10]): 4 equiv; Activity (Canis familiaris [11]): 6 equiv
NC(=O)C(=Cc1ccc(OCC(=O)O)c(Cl)c1Cl)C(N)=O,86 uEq/min,3 mL/min,195 uEq/min,145 uEq/min,–
CCOC(=O)C(=Cc1ccc(OCC(=O)O)cc1)C(=O)OCC,–,–,–,–,Activity (Canis familiaris [5]): 44 uEq/min; Activity (Canis familiaris [6]): 45 uEq/min; Activity (Canis familiaris [7]): 20 uEq/min; Activity (Canis familiaris [8]): 1 mL/min
CCOC(=O)C(=Cc1ccc(OCC(=O)O)c(Cl)c1Cl)C(=O)OCC,–,–,–,–,Activity (Canis familiaris [12]): 54 uEq/min; Activity (Canis familiaris [13]): 200 uEq/min; Activity (Canis familiaris [14]): 313 uEq/min; Activity (Canis familiaris [15]): 4 mL/min; Activity (Canis familiaris [16]): 198 uEq/min; Activity (Canis familiaris [17]): 261 uEq/min; Activity (Canis familiaris [18]): 2 mL/min; Activity (Canis familiaris [19]): 113 uEq/min
CS(=O)(=O)C(=Cc1ccc(OCC(=O)O)c(Cl)c1Cl)S(C)(=O)=O,–,–,–,–,Activity (Canis familiaris [5]): 31 uEq/min; Activity (Canis familiaris [6]): 48 uEq/min; Activity (Canis familiaris [7]): 34 uEq/min; Activity (Canis familiaris [8]): 3 mL/min
CC(=O)/C(=C/c1ccc(OCC(=O)O)c(Cl)c1Cl)S(=O)(=O)c1ccccc1,58 uEq/min,3 mL/min,183 uEq/min,166 uEq/min,–
O=C(O)COc1ccc(/C=C(/C(=O)Oc2ccccc2)S(=O)(=O)Oc2ccccc2)c(Cl)c1Cl,–,–,–,–,Activity (Canis familiaris [9]): 6 equiv; Activity (Canis familiaris [10]): 2 equiv; Activity (Canis familiaris [11]): 6 equiv
O=C(O)COc1ccc(/C=C2\C(=O)C3CCN2CC3)c(Cl)c1Cl,70 uEq/min,4 mL/min,172 uEq/min,115 uEq/min,–
N#C/C=C/c1ccc(OCC(=O)O)c(Cl)c1Cl,59 uEq/min,6 mL/min,448 uEq/min,484 uEq/min,Activity (Canis familiaris [20]): 4 equiv; Activity (Canis familiaris [21]): 12 equiv; Activity (Canis familiaris [22]): 17 equiv
C=C(CC)C(=O)c1ccc(OCC(=O)O)c(Cl)c1Cl [ETHACRYNIC ACID],–,–,–,–,Activity (Canis familiaris [23]): 8 equiv; Activity (Canis familiaris [24]): 26 equiv; Activity (Canis familiaris [25]): 2 equiv; Activity (Canis familiaris [26]): 10 equiv; Activity (Canis familiaris [27]): 21 equiv; Activity (Canis familiaris [28]): 5 equiv
